Reference: ChEMBL document CHEMBL4152234, “Aminobenzothiazole derivatives stabilize the thermolabile p53 cancer mutant Y220C and show anticancer activity in p53-Y220C cell lines” (Eur J Med Chem, 2018)
Active and inactive are the calls of the source. The calls are words filed in the database; no cut-off is given here.

Key:
[1] = test system: Cellular tumor antigen p53 (Homo sapiens), P04637 [Y220C]; experiment: Activation of p53 Y220C mutant in human NUGC3 cells assessed as change in FADD mRNA level at 60 uM after 18 hrs by RT-PCR method relative to control; assay type: cell-based
Procedure, shortened: (§1)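 p53 signalling qPCR array covering 84 genes. Cells were exposed for 18 h, with 0.5% DMSO in both compound and control samples. Total RNA was extracted and purified. Fold-changes were calculated by ΔΔCt using β2-microglobulin (B2M) as the housekeeping gene. Two independent biological replicates were run per cell line.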

[2] = test system: Cellular tumor antigen p53 (Homo sapiens), P04637 [Y220C]; experiment: Activation of p53 Y220C mutant in human NUGC3 cells assessed as change in BTG2 mRNA level at 60 uM after 18 hrs by RT-PCR method relative to control; assay type: cell-based; procedure, shortened: as §1
[3] = test system: Cellular tumor antigen p53 (Homo sapiens), P04637 [Y220C]; experiment: Activation of p53 Y220C mutant in human NUGC3 cells assessed as change in MDM2 mRNA level at 60 uM after 18 hrs by RT-PCR method relative to control; assay type: cell-based
Procedure, shortened: (§2)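 p53 signalling qPCR array covering 84 p53 pathway genes. Cells were exposed for 18 h, and compound and control wells both held 0.5% DMSO. Total RNA was extracted and purified. Fold-changes were calculated by the ΔΔCt method against the untreated sample, with β2-microglobulin (B2M) as the housekeeping gene. Each cell line was run in two independent biological replicates.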

[4] = target: T1, Cellular tumor antigen p53 (Homo sapiens, UniProt P04637); experiment: Activation of p53 in human NUGC4 cells assessed as change in CCNH mRNA level at 60 uM after 18 hrs by RT-PCR method relative to control; assay type: cell-based; conditions: read-out: FC
Procedure, shortened: (§3)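 p53 signaling qPCR array of 84 p53-pathway genes. Cells were treated in 6-well plates for 18 h with 0.5% DMSO in compound and control samples. Total RNA was extracted and fold-changes were obtained by the ΔΔCt method against untreated control, with β2-microglobulin (B2M) as housekeeping gene. Two independent biological replicates per cell line.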

[5] = target: T1, Cellular tumor antigen p53; experiment: Activation of p53 in human NUGC4 cells assessed as change in KRAS mRNA level at 60 uM after 18 hrs by RT-PCR method relative to control; assay type: cell-based; conditions: read-out: FC; procedure, shortened: as §3
[6] = test system: Huh-7; experiment: Upregulation of p21 mRNA level in p53 Y220C mutant knockout human HuH7 cells at 30 uM after 18 hrs by RT-PCR method; assay type: functional, cell-based
[7] = test system: Cellular tumor antigen p53 (Homo sapiens), P04637 [Y220C]; experiment: Activation of p53 Y220C mutant in human HuH7 cells assessed as increase in Bax mRNA level at 30 uM after 18 hrs by RT-PCR method; assay type: cell-based
Procedure, shortened: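 Real-time PCR. Cells were treated for 18 h, with 0.5% DMSO in both compound and control samples. Relative mRNA levels were quantified by the ΔΔCt method as fold-change against the untreated sample. Each sample was measured in triplicate, and data are given as mean ± SEM with an unpaired t-test.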

[8] = test system: Cellular tumor antigen p53 (Homo sapiens), P04637 [Y220C]; experiment: Activation of p53 Y220C mutant in human NUGC3 cells assessed as change in CCNE1 mRNA level at 60 uM after 18 hrs by RT-PCR method relative to control; assay type: cell-based; procedure, shortened: as §1
[9] = test system: Cellular tumor antigen p53 (Homo sapiens), P04637 [Y220C]; experiment: Activation of p53 Y220C mutant in human NUGC3 cells assessed as change in WT1 mRNA level at 60 uM after 18 hrs by RT-PCR method relative to control; assay type: cell-based; procedure, shortened: as §2
[10] = target: T1, Cellular tumor antigen p53; experiment: Activation of p53 in human NUGC4 cells assessed as change in BTG2 mRNA level at 60 uM after 18 hrs by RT-PCR method relative to control; assay type: cell-based; conditions: read-out: FC; procedure, shortened: as §3
[11] = target: T1, Cellular tumor antigen p53; experiment: Activation of p53 in human NUGC4 cells assessed as change in GML mRNA level at 60 uM after 18 hrs by RT-PCR method relative to control; assay type: cell-based; conditions: read-out: FC; procedure, shortened: as §3
[12] = test system: Cellular tumor antigen p53 (Homo sapiens), P04637 [Y220C]; experiment: Activation of p53 Y220C mutant in human NUGC3 cells assessed as change in TSC1 mRNA level at 60 uM after 18 hrs by RT-PCR method relative to control; assay type: cell-based; procedure, shortened: as §2
[13] = target: T1, Cellular tumor antigen p53; experiment: Activation of p53 in human NUGC4 cells assessed as change in TADA3 mRNA level at 60 uM after 18 hrs by RT-PCR method relative to control; assay type: cell-based; conditions: read-out: FC
[14] = test system: Cellular tumor antigen p53 (Homo sapiens), P04637 [Y220C]; experiment: Activation of p53 Y220C mutant in human NUGC3 cells assessed as change in F0X03 mRNA level at 60 uM after 18 hrs by RT-PCR method relative to control; assay type: cell-based; procedure, shortened: as §1
[15] = test system: Cellular tumor antigen p53 (Homo sapiens), P04637 [Y220C]; experiment: Activation of p53 Y220C mutant in human NUGC3 cells assessed as change in HK2 mRNA level at 60 uM after 18 hrs by RT-PCR method relative to control; assay type: cell-based; procedure, shortened: as §1
[16] = test system: Cellular tumor antigen p53 (Homo sapiens), P04637 [Y220C]; experiment: Activation of p53 Y220C mutant in human NUGC3 cells assessed as change in CDC25C mRNA level at 60 uM after 18 hrs by RT-PCR method relative to control; assay type: cell-based; procedure, shortened: as §1
[17] = target: T1, Cellular tumor antigen p53; experiment: Activation of p53 in human NUGC4 cells assessed as change in PTTG1 mRNA level at 60 uM after 18 hrs by RT-PCR method relative to control; assay type: cell-based; conditions: read-out: FC
[18] = test system: Cellular tumor antigen p53 (Homo sapiens), P04637 [Y220C]; experiment: Activation of p53 Y220C mutant in human NUGC3 cells assessed as change in IGF1R mRNA level at 60 uM after 18 hrs by RT-PCR method relative to control; assay type: cell-based; procedure, shortened: as §1
[19] = target: T1, Cellular tumor antigen p53; experiment: Activation of p53 in human NUGC4 cells assessed as change in MSH2 mRNA level at 60 uM after 18 hrs by RT-PCR method relative to control; assay type: cell-based; conditions: read-out: FC; procedure, shortened: as §3
[20] = target: T1, Cellular tumor antigen p53; experiment: Activation of p53 in human NUGC4 cells assessed as change in BIRC5 mRNA level at 60 uM after 18 hrs by RT-PCR method relative to control; assay type: cell-based; conditions: read-out: FC; procedure, shortened: as §2
[21] = target: T1, Cellular tumor antigen p53; experiment: Activation of p53 in human NUGC4 cells assessed as change in APAF1 mRNA level at 60 uM after 18 hrs by RT-PCR method relative to control; assay type: cell-based; conditions: read-out: FC; procedure, shortened: as §2
[22] = test system: Cellular tumor antigen p53 (Homo sapiens), P04637 [Y220C]; experiment: Activation of p53 Y220C mutant in human NUGC3 cells assessed as change in KRAS mRNA level at 60 uM after 18 hrs by RT-PCR method relative to control; assay type: cell-based; procedure, shortened: as §2
[23] = target: T1, Cellular tumor antigen p53; experiment: Activation of p53 in human NUGC4 cells assessed as change in MCL1 mRNA level at 60 uM after 18 hrs by RT-PCR method relative to control; assay type: cell-based; conditions: read-out: FC; procedure, shortened: as §3
[24] = test system: Cellular tumor antigen p53 (Homo sapiens), P04637 [Y220C]; experiment: Activation of p53 Y220C mutant in human NUGC3 cells assessed as change in TADA3 mRNA level at 60 uM after 18 hrs by RT-PCR method relative to control; assay type: cell-based; procedure, shortened: as §2
[25] = test system: Huh-7; experiment: Upregulation of BAX mRNA level in p53 Y220C mutant knockout human HuH7 cells at 30 uM after 18 hrs by RT-PCR method; assay type: functional, cell-based
[26] = target: T1, Cellular tumor antigen p53; experiment: Activation of p53 in human NUGC4 cells assessed as change in BAX mRNA level at 60 uM after 18 hrs by RT-PCR method relative to control; assay type: cell-based; conditions: read-out: FC; procedure, shortened: as §2
[27] = test system: Cellular tumor antigen p53 (Homo sapiens), P04637 [Y220C]; experiment: Activation of p53 Y220C mutant in human NUGC3 cells assessed as change in ATR mRNA level at 60 uM after 18 hrs by RT-PCR method relative to control; assay type: cell-based; procedure, shortened: as §1
[28] = test system: Cellular tumor antigen p53 (Homo sapiens), P04637 [Y220C]; experiment: Activation of p53 Y220C mutant in human NUGC3 cells assessed as change in EGR1 mRNA level at 60 uM after 18 hrs by RT-PCR method relative to control; assay type: cell-based; procedure, shortened: as §1

- fold change (FC) [1]: 0.4
- fold change (FC) [2]: 1.9
- fold change (FC) [3]: 1
- fold induction at 60 µM [4]: 0.9
- fold induction at 60 µM [5]: 0.9
- Activity [7]: Active
- fold change (FC) [8]: 1.2
- fold change (FC) [9]: 1.5
- fold induction at 60 µM [10]: 0.6
- fold induction at 60 µM [11]: 1.9
- fold change (FC) [12]: 1.3
- fold induction at 60 µM [13]: 1
- fold change (FC) [14]: 2
- fold change (FC) [15]: 1.7
- fold change (FC) [16]: 0.7
- fold induction at 60 µM [17]: 0.9
- fold change (FC) [18]: 1.8
- fold induction at 60 µM [19]: 0.7
- fold induction at 60 µM [20]: 0.6
- fold induction at 60 µM [21]: 1
- fold change (FC) [22]: 1.2
- fold induction at 60 µM [23]: 0.8
- fold change (FC) [24]: 0.8
- fold induction at 60 µM [26]: 0.8
- fold change (FC) [27]: 1
- fold change (FC) [28]: 1
Structure (SMILES): CCNC(=O)c1c(O)c(I)c(-n2cccc2)c2sc(N(CC)CC)nc12
- Activity [6]: inactive
- Activity [25]: inactive
